Experimental data published in EPA's CvTdb concentration-time database.

System: human
Experiment: concentration in blood after dosing; negative times count back from the end of exposure
Conditions: dosed: trichloroethylene, inhalation
In short: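 A PubMed search, classifier screening and manual review identified published in vivo toxicokinetic studies, which together with two structured collections supplied concentration-versus-time and amount-versus-time points. Points were mostly digitised from plot screenshots with WebPlotDigitizer, otherwise copied from tables. Dose, route, subject details and medium were hand-curated from each paper, and sampling and analytical methods are those of the sources, often unreported.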

Structure (SMILES): OCC(Cl)(Cl)Cl [trichloroethanol (free)]
- concentration in blood (0.2566 h, 100 ppm, duration: 4 hr, person): 2040 ng/mL
- concentration in blood (0.515 h, 100 ppm, duration: 4 hr, person): 2000 ng/mL
- concentration in blood (1.032 h, 100 ppm, duration: 4 hr, person): 1910 ng/mL
- concentration in blood (1.986 h, 100 ppm, duration: 4 hr, person): 1740 ng/mL
- concentration in blood (3.954 h, 100 ppm, duration: 4 hr, person): 1400 ng/mL
- concentration in blood (5.921 h, 100 ppm, duration: 4 hr, person): 1180 ng/mL
- concentration in blood (7.947 h, 100 ppm, duration: 4 hr, person): 1070 ng/mL
- concentration in blood (9.954 h, 100 ppm, duration: 4 hr, person): 944 ng/mL
- concentration in blood (11.96 h, 100 ppm, duration: 4 hr, person): 896 ng/mL
- concentration in blood (13.99 h, 100 ppm, duration: 4 hr, person): 727 ng/mL
- concentration in blood (15.97 h, 100 ppm, duration: 4 hr, person): 577 ng/mL
- concentration in blood (18 h, 100 ppm, duration: 4 hr, person): 459 ng/mL
- concentration in blood (-5 s, 100 ppm, duration: 4 hr, person, during exposure): 2030 ng/mL
- concentration in blood (-0.9915 h, 100 ppm, duration: 4 hr, person, during exposure): 1570 ng/mL
- concentration in blood (-2.021 h, 100 ppm, duration: 4 hr, person, during exposure): 1060 ng/mL
- concentration in blood (-2.99 h, 100 ppm, duration: 4 hr, person, during exposure): 481 ng/mL
- concentration in blood (-3.524 h, 100 ppm, duration: 4 hr, person, during exposure): 172 ng/mL

Structure (SMILES): OCC(Cl)(Cl)Cl [trichloroethanol]
- concentration in blood (0 h, 1348 mg, duration: 2 hr - 20 min): 2.8 mg/kg
- concentration in blood (0 h, 1681 mg, duration: 2 hr - 20 min): 3 mg/kg
- concentration in blood (0 h, 3907 mg, duration: 2 hr - 20 min): 3.9 mg/kg
- concentration in blood (0 h, 100 ppm, duration: 6 hr, female): 4110 ng/mL
- concentration in blood (0.5 h, 1348 mg, duration: 2 hr - 20 min): 2.7 mg/kg
- concentration in blood (0.5 h, 1681 mg, duration: 2 hr - 20 min): 3.3 mg/kg
- concentration in blood (0.5 h, 3907 mg, duration: 2 hr - 20 min): 4.5 mg/kg
- concentration in blood (1 h, 1348 mg, duration: 2 hr - 20 min): 2.6 mg/kg
- concentration in blood (1 h, 1681 mg, duration: 2 hr - 20 min): 3.3 mg/kg
- concentration in blood (1 h, 3907 mg, duration: 2 hr - 20 min): 4.2 mg/kg
- concentration in blood (1.5 h, 1348 mg, duration: 2 hr - 20 min): 2.5 mg/kg
- concentration in blood (1.5 h, 1681 mg, duration: 2 hr - 20 min): 3.2 mg/kg
- concentration in blood (1.5 h, 3907 mg, duration: 2 hr - 20 min): 4.4 mg/kg
- concentration in blood (2 h, 1348 mg, duration: 2 hr - 20 min): 2.4 mg/kg
- concentration in blood (2 h, 1681 mg, duration: 2 hr - 20 min): 3.1 mg/kg
- concentration in blood (2 h, 3907 mg, duration: 2 hr - 20 min): 4.4 mg/kg
- concentration in blood (18 h, 100 ppm, duration: 6 hr, female): 2420 ng/mL
- concentration in blood (21 h, 1348 mg, duration: 2 hr - 20 min): 0.8 mg/kg
- concentration in blood (21 h, 1681 mg, duration: 2 hr - 20 min): 1 mg/kg
- concentration in blood (21 h, 3907 mg, duration: 2 hr - 20 min): 1.6 mg/kg
- concentration in blood (24 h, 100 ppm, duration: 6 hr, female): 5640 ng/mL
- concentration in blood (42 h, 100 ppm, duration: 6 hr, female): 2510 ng/mL
- concentration in blood (48 h, 100 ppm, duration: 6 hr, female): 5750 ng/mL
- concentration in blood (66 h, 100 ppm, duration: 6 hr, female): 3180 ng/mL
- concentration in blood (72 h, 100 ppm, duration: 6 hr, female): 9060 ng/mL
- concentration in blood (90 h, 100 ppm, duration: 6 hr, female): 5590 ng/mL
- concentration in blood (96 h, 100 ppm, duration: 6 hr, female): 9010 ng/mL
- concentration in blood (-0.5 h, 1348 mg, duration: 2 hr - 20 min, during exposure): 2.2 mg/kg
- concentration in blood (-0.5 h, 1681 mg, duration: 2 hr - 20 min, during exposure): 2.1 mg/kg
- concentration in blood (-0.5 h, 3907 mg, duration: 2 hr - 20 min, during exposure): 3.1 mg/kg
- concentration in blood (-1 h, 1348 mg, duration: 2 hr - 20 min, during exposure): 1.3 mg/kg
- concentration in blood (-1 h, 1681 mg, duration: 2 hr - 20 min, during exposure): 1.9 mg/kg
- concentration in blood (-1 h, 3907 mg, duration: 2 hr - 20 min, during exposure): 2.2 mg/kg
- concentration in blood (-1.833 h, 1348 mg, duration: 2 hr - 20 min, during exposure): 0.8 mg/kg
- concentration in blood (-1.833 h, 1681 mg, duration: 2 hr - 20 min, during exposure): 0.7 mg/kg
- concentration in blood (-1.833 h, 3907 mg, duration: 2 hr - 20 min, during exposure): 1.4 mg/kg
- concentration in blood (-6 h, 100 ppm, duration: 6 hr, female, during exposure): 212 ng/mL
